Experimental data as given in ChEMBL document CHEMBL2034874, “5-acetyl-2-arylbenzimidazoles as antiviral agents. Part 4” (Eur J Med Chem, 2012).

How the values were obtained:
[1] = Cytotoxicity against BHK21 cells by MTT assay; assay type: cell-based, Mesocricetus auratus; details: hamster, BHK-21 cells
How it was run: (§1)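 Mock-infected MDBK (6×10^5 cells/mL, MEM-E with 10% horse serum) or BHK (1×10^6 cells/mL, MEM-E with 10% FBS) cells incubated with serial compound dilutions at 37 °C and 5% CO2. Viability measured by MTT after 48–96 h. CC50 by linear regression against untreated controls.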

[2] = system: Mammalian orthoreovirus 1; assay: Antiviral activity against Reovirus 1 3651 ATCC VR-214 infected in BHK21 cells assessed as inhibition of virus-induced cytopathogenicity after 3 to 4 days by MTT assay; assay type: functional, organism-based; details: Mammalian orthoreovirus 1, 3651 ATCC VR-214, BHK-21
How it was run: (§2)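 BHK (5×10^4/well) or MDBK (3×10^4/well) cells grown to confluent monolayers overnight, infected at m.o.i. 0.01 in maintenance MEM-Earl with 0.5% inactivated FBS. Serially diluted compounds added after 1 h. Viability read by MTT after 3–4 days at 37 °C. Values are expressed as % of untreated controls, and EC50 is derived by linear regression. Duplicate samples.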

[3] = system: Vaccinia virus; assay: Antiviral activity against Vaccinia virus Elstree-Lister ATCC VR-1549 infected in african green monkey Vero-76 cells assessed as reduction in viral plaque after 3 days by crystal violet staining; assay type: functional, organism-based; details: Orthopoxvirus vaccinia, Elstree-Lister ATCC VR-1549, Vero 76, 72 h
[4] = Cytotoxicity against MDBK cells after 48 to 96 hrs by MTT assay; assay type: cell-based, Bos taurus; details: cattle; how it was run: as §1
[5] = system: Vesicular stomatitis Indiana virus; assay: Antiviral activity against Vesicular stomatitis virus indiana ATCC VR-1540 infected in african green monkey Vero-76 cells assessed as reduction in viral plaque after 2 days by crystal violet staining; assay type: functional, organism-based; details: ATCC VR-1540, Vero 76, 48 h
[6] = Antiviral activity against BVDV1 NADL ATCC VR-534 infected in MDBK cells assessed as inhibition of virus-induced cytopathogenicity after 3 to 4 days by MTT assay; assay type: functional, cell-based, Bovine viral diarrhea virus 1-NADL; details: Bovine viral diarrhea virus isolates and strains, ATCC VR-534, MDBK; how it was run: as §2
[7] = system: Coxsackievirus B5; assay: Antiviral activity against Coxsackie virus type B5 Ohio-1 ATCC VR-29 infected in african green monkey Vero-76 cells assessed as reduction in viral plaque after 3 days by crystal violet staining; assay type: functional, organism-based; details: Enterovirus B, Ohio-1 ATCC VR-29, Vero 76, 72 h
How it was run: (§3)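 Vero-76 monolayers (2×10^5 cells/well) infected for 2 h at 50–100 PFU/well. Unadsorbed virus removed. D-MEM with 1% inactivated FBS, 0.75% methylcellulose and serial compound dilutions added. Incubation at 37 °C for 3 days (CVB-5, HSV-1) or 5 days (RSV). Fixed and stained with 50% ethanol/0.8% crystal violet, then plaques counted. EC50 by linear regression versus untreated controls.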

[8] = Antiviral activity against Human respiratory syncytial virus A2 ATCC VR-1540 infected in african green monkey Vero-76 cells assessed as reduction in viral plaque after 5 days by crystal violet staining; assay type: functional, cell-based; details: ATCC VR-1540, Vero 76, 120 h; how it was run: as §3
[9] = system: Poliovirus 1; assay: Antiviral activity against Polio virus type 1 strain sabin ATCC VR-1562 infected in african green monkey Vero-76 cells assessed as reduction in viral plaque after 2 days by crystal violet staining; assay type: functional, cell-based, Human poliovirus 1 strain Sabin; details: Enterovirus C, ATCC VR-1562, Vero 76, 48 h
[10] = Cytotoxicity against african green monkey Vero 76 cells after 48 to 96 hrs by MTT assay; assay type: cell-based; details: chlorocebus sabaeus
[11] = system: Yellow fever virus; assay: Antiviral activity against Yellow fever virus 17D infected in BHK21 cells assessed as inhibition of virus-induced cytopathogenicity after 3 to 4 days by MTT assay; assay type: functional, cell-based; details: BHK-21
[12] = system: Human alphaherpesvirus 1; assay: Antiviral activity against Herpes simplex virus type 1 KOS ATCC VR-1493 infected in african green monkey Vero-76 cells assessed as reduction in viral plaque after 3 days by crystal violet staining; assay type: functional, organism-based; details: Human alphaherpesvirus 1, KOS ATCC VR1493, Vero 76, 72 h; how it was run: as §3

Row | Structure (SMILES) | CC50 [1] | EC50 [2] | EC50 [3] | CC50 [4] | EC50 [5] | EC50 [6] | EC50 [7] | EC50 [8] | EC50 [9] | CC50 [10] | EC50 [11] | EC50 [12]
1 | C[C@@]1(O)[C@H](O)[C@@H](CO)O[C@H]1n1ccc(N)nc1=O | > 100 µM | 16 µM |  |  |  |  |  |  |  |  |  | 
2 | C/C(=N\NC(N)=O)c1ccc2c(c1)nc(-c1ccc(C(F)(F)F)cc1)n2C1CCCCC1 | > 100 µM | > 100 µM | > 100 µM | > 100 µM | > 100 µM | > 100 µM | > 100 µM | > 100 µM | > 100 µM | > 100 µM | > 100 µM | 
3 | Cc1cc2nc(-c3cccc4ccccc34)[nH]c2cc1C |  |  |  |  |  |  |  |  |  |  | 6 µM | 
4 | O=c1cnn([C@@H]2O[C@H](CO)[C@@H](O)[C@H]2O)c(=O)[nH]1 [6-AZAURIDINE] |  |  |  |  |  |  |  | 1.2 µM |  | ≥ 12.5 µM |  | 
5 | CC(=O)c1ccc2[nH]c(/C=C/c3ccc([N+](=O)[O-])cc3)nc2c1 |  |  |  |  |  | 1.7 µM |  |  |  |  |  | 
6 | C/C(=N\NC(N)=O)c1ccc2c(c1)nc(-c1ccccn1)n2C1CCCCC1 | > 100 µM | > 100 µM | > 100 µM | > 100 µM | > 100 µM | > 100 µM | > 100 µM | > 100 µM | > 100 µM | > 100 µM | > 100 µM | > 100 µM
7 | Nc1nc2c(ncn2COCCO)c(=O)[nH]1 [ACYCLOVIR] |  |  |  |  |  |  |  |  |  | > 100 µM |  | 
8 | O=[N+]([O-])c1ccc(-c2nc3cc(Cl)c(Cl)cc3[nH]2)cc1 |  |  | 0.1 µM |  |  |  |  |  |  |  |  | 
9 | C/C(=N\NC(N)=O)c1ccc2[nH]c(-c3ccc(Cl)cc3)nc2c1 | > 100 µM | > 100 µM | > 100 µM | > 100 µM | > 100 µM | > 100 µM | > 100 µM | > 100 µM | > 100 µM | > 100 µM | > 100 µM | > 100 µM
10 | C/C(=N\NC(N)=O)c1ccc2[nH]c(-c3ccc(C(F)(F)F)cc3)nc2c1 | > 100 µM | > 100 µM | > 100 µM | > 100 µM | > 100 µM | 45 µM | > 100 µM | > 100 µM | > 100 µM | > 100 µM | > 100 µM | > 100 µM
11 | CC(=O)c1ccc2[nH]c(-c3ccc(C(F)(F)F)cc3)nc2c1 | > 100 µM | > 100 µM | > 100 µM | > 100 µM | > 100 µM | 15 µM | > 100 µM | > 100 µM | > 100 µM | > 100 µM | > 100 µM | > 100 µM
12 | COc1c(C)c2c(c(O)c1C/C=C(\C)CCC(=O)O)C(=O)OC2 [MYCOPHENOLIC ACID] |  |  | 1.5 µM |  |  |  |  |  |  | ≥ 12.5 µM |  | 
13 | C/C(=N\NC(N)=O)c1ccc2[nH]c(C3CCCCC3)nc2c1 | > 100 µM | > 100 µM | > 100 µM | > 100 µM | > 100 µM | 44 µM | > 100 µM | > 100 µM | > 100 µM | > 100 µM | > 100 µM | > 100 µM
14 | COc1ccc(-c2nc3cc(/C(C)=N/NC(N)=O)ccc3n2C2CCCCC2)cc1 |  |  |  | 54 µM |  | > 54 µM |  |  |  |  |  | 
15 | C/C(=N\NC(N)=O)c1ccc2[nH]c(-c3ccccc3)nc2c1 | > 100 µM | > 100 µM | > 100 µM | > 100 µM | > 100 µM | 50 µM | > 100 µM | > 100 µM | > 100 µM | > 100 µM | > 100 µM | > 100 µM
16 | C/C(=N\O)c1ccc2[nH]c(-c3ccc(C(F)(F)F)cc3)nc2c1 |  |  |  | 55 µM |  | > 55 µM |  |  |  |  |  | 
17 | C/C(=N\NC(N)=O)c1ccc2c(c1)nc(-c1ccc(Cl)cc1)n2C1CCCCC1 | > 100 µM | > 100 µM | > 100 µM | > 100 µM | > 100 µM | > 100 µM | > 100 µM | > 100 µM | > 100 µM | > 100 µM | > 100 µM | > 100 µM
